Measured values: ChEMBL document CHEMBL5104168, “Design, synthesis, and antitumor study of a series of novel 1-Oxa-4-azaspironenone derivatives” (Bioorg Med Chem Lett, 2022)

Tests used:
A549 = assay: Anticancer activity against human A549 cells assessed as inhibition of cell proliferation; assay type: functional, cell-based
MDA-MB-231 [1] = assay: Anticancer activity against human MDA-MB-231 cells assessed as inhibition of cell proliferation; assay type: functional, cell-based
HeLa = assay: Anticancer activity against human HeLa cells assessed as inhibition of cell proliferation; assay type: functional, cell-based
[2] = Cytotoxicity against HUVEC cells assessed as inhibition of cell growth; conditions: human
MDA-MB-231 [3] = assay: Induction of cell cycle arrest in human MDA-MB-231 cells assessed as accumulation of cells at G1 phase at 10 uM (reference value: 61.33 %); assay type: functional
MDA-MB-231 [4] = assay: Induction of cell cycle arrest in human MDA-MB-231 cells assessed as accumulation of cells at G2 phase at 10 uM (reference value: 16.5 %); assay type: functional
MDA-MB-231 [5] = assay: Induction of cell cycle arrest in human MDA-MB-231 cells assessed as accumulation of cells at S phase at 10 uM (reference value: 21.17 %); assay type: functional
MDA-MB-231 [6] = assay: Induction of apoptosis in human MDA-MB-231 cells assessed as viable cells at 10 uM by Annexin V-FITC/propidium iodide staining based flow cytometric analysis (reference value: 93.6 %); assay type: functional; conditions: read-out: Activity
MDA-MB-231 [7] = assay: Induction of apoptosis in human MDA-MB-231 cells assessed as early apoptotic cells at 10 uM by Annexin V-FITC/propidium iodide staining based flow cytometric analysis (reference value: 4.66 %); assay type: functional
Outline: (§1)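 MDA-MB-231 cells were cultured with compound at 10 μM. DMSO-treated cells served as the vehicle control and combretastatin A4 (10 μM) as the positive control. Cells were double-labelled with Annexin V-FITC and propidium iodide and analysed by flow cytometry. Population percentages were read from the quadrants: early-apoptotic, late-apoptotic and dead cells. Incubation time was not given.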

MDA-MB-231 [8] = assay: Induction of apoptosis in human MDA-MB-231 cells assessed as late apoptotic cells at 10 uM by Annexin V-FITC/propidium iodide staining based flow cytometric analysis (reference value: 1.02 %); assay type: functional; outline: as §1
MDA-MB-231 [9] = assay: Induction of apoptosis in human MDA-MB-231 cells assessed as dead cells at 10 uM by Annexin V-FITC/propidium iodide staining based flow cytometric analysis (reference value: 0.68 %); assay type: functional; outline: as §1

Row | Structure (SMILES) | IC50 (A549) [nM] | IC50 (MDA-MB-231 [1]) [nM] | IC50 (HeLa) [nM] | other results
1 | CCSC1CC(=O)CC(SCC)C12OCC(=O)N2Cc1ccc(C)cc1 (configuration not stated) | 2300 | 1360 | 2410 | 
2 | Cc1ccc(CN2C(=O)COC23C=CC(=O)C=C3)cc1 | 260 | 100 | 200 | 
3 | O=C1C=CC2(C=C1)OCC(=O)N2Cc1ccc([N+](=O)[O-])cc1 | 810 | 210 | 270 | 
4 | O=C1C=CC2(C=C1)OCC(=O)N2Cc1ccc(Cl)cc1 | 1290 | 110 | 410 | IC50 [2]: 44600 nM
5 | O=C1C=CC2(OCC(=O)N2Cc2ccc(Cl)cc2)C2CC12 (configuration not stated) | 6060 | 100 | > 10000 | IC50 [2]: 83600 nM; Activity (MDA-MB-231 [3]): 53.57%; Activity (MDA-MB-231 [4]): 27.16%; Activity (MDA-MB-231 [5]): 19.28%; viability at 10 µM (MDA-MB-231 [6]): 85.4%; Activity (MDA-MB-231 [7]): 10.9%; Activity (MDA-MB-231 [8]): 3%; Activity (MDA-MB-231 [9]): 0.72%
6 | O=C1C=CC2(OCC(=O)N2Cc2cccc(Cl)c2)C2CC12 (configuration not stated) | > 10000 | 460 | 1730 | 
7 | O=C1C=CC2(C=C1)OCC(=O)N2Cc1c(Cl)cccc1Cl | 4950 | 120 | 290 | 
8 | O=C1C=CC2(C=C1)OCC(=O)N2Cc1ccccc1Cl | 1050 | 70 | 360 | 
9 | COC(=O)C(C(=O)OC)C1CC(=O)C=CC12OCC(=O)N2Cc1ccc(Br)cc1 (configuration not stated) | 2550 | 1230 | 1060 | 
10 | COC(=O)C(C(=O)OC)C1CC(=O)C=CC12OCC(=O)N2Cc1ccc(C)cc1 (configuration not stated) | 9250 | 340 | 410 | 
11 | CCSC1CC(=O)CC(SCC)C12OCC(=O)N2Cc1ccc(Cl)cc1 (configuration not stated) | > 10000 | 260 | 3920 | 
12 | O=C1C=CC2(OCC(=O)N2Cc2ccc(Br)cc2)C2CC12 (configuration not stated) | 6090 | 1120 | > 10000 | 
13 | CCSC1=CC(=O)CC(SCC)C12OCC(=O)N2Cc1c(Cl)cccc1Cl (configuration not stated) | 9270 | 120 | 210 | 
14 | O=C1C=CC2(C=C1)OCC(=O)N2Cc1ccc(Br)cc1 | 190 | 80 | 150 | 
15 | O=C1C=CC2(C=C1)OCC(=O)N2Cc1cccc(Cl)c1 | 3010 | 110 | 370 | 
16 | O=C1C=CC2(OCC(=O)N2Cc2ccc([N+](=O)[O-])cc2)C2CC12 (configuration not stated) | > 10000 | 1200 | 3860 | 
17 | O=C1C=CC2(OCC(=O)N2Cc2ccccc2Cl)C2CC12 (configuration not stated) | 660 | 420 | > 10000 | 
18 | COC(=O)C(C(=O)OC)C1CC(=O)C=CC12OCC(=O)N2Cc1ccc(Cl)cc1 (configuration not stated) | 9980 | 380 | 180 | 
19 | O=C1C=CC2(OCC(=O)N2Cc2c(Cl)cccc2Cl)C2CC12 (configuration not stated) | 8830 | 5520 | 1760 | 
20 | COC(=O)C(C(=O)OC)C1CC(=O)C=CC12OCC(=O)N2Cc1cccc(Cl)c1 (configuration not stated) | 260 | 250 | 340 | 
21 | Cn1c(CCCC(=O)O)nc2cc(N(CCCl)CCCl)ccc21 [BENDAMUSTINE] |  |  | > 20000 | 
22 | COc1ccc(/C=C\c2cc(OC)c(OC)c(OC)c2)cc1O [COMBRETASTATIN A4] |  |  |  | Activity (MDA-MB-231 [3]): 10.16%; Activity (MDA-MB-231 [4]): 57.38%; Activity (MDA-MB-231 [5]): 32.46%; viability at 10 µM (MDA-MB-231 [6]): 77.7%; Activity (MDA-MB-231 [7]): 17.2%; Activity (MDA-MB-231 [8]): 4.81%; Activity (MDA-MB-231 [9]): 0.35%
